Source: ChEMBL document CHEMBL1821590, “Novel dihydropyrimidines and its pyrazole derivatives: synthesis and pharmacological screening” (Eur J Med Chem, 2011)
In brackets after ≈: the same amount, converted by molar mass.

Assays:
Format in all cases: functional
Metaphire posthuma [1] = assay: Anthelmintic activity against Pheretima posthuma assessed as time taken for complete parasite paralysis at 0.5% w/v
Summary of the method: (§1)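 Earthworms (Pheretima posthuma) exposed to test solutions at 0.1, 0.2 and 0.5% w/v; time in minutes to complete paralysis (worms motionless) recorded. Albendazole as standard. Mean of three determinations ± S.D.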

Escherichia coli [2] = assay: Antimicrobial activity against Escherichia coli at 50 ug/ml by agar plate diffusion technique; settings: read-out: IZ
Summary of the method: (§2)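 Agar plate diffusion against E. coli, P. aeruginosa, S. aureus and B. subtilis, with compounds at 25, 50 and 100 µg/mL. Streptomycin as standard.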

Metaphire posthuma [3] = assay: Anthelmintic activity against Pheretima posthuma assessed as time taken for complete parasite paralysis at 0.1% w/v; summary of the method: as §1
[4] = Antiinflammatory activity assessed as inhibition of albumin denaturation at 100 ug/ml by UV-visible spectrophotometry
Summary of the method: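 Compounds dissolved in minimal DMF, diluted in PBS pH 7.4 (final DMF <2.5%). 1 mL test solution (100 µg/mL) plus 1 mL 1% albumin in PBS, 15 min at 27 ± 1 °C, then heated 10 min at 60 ± 1 °C. After cooling, turbidity read at 660 nm. % inhibition = [(Vt/Vc) − 1] × 100 against a no-drug control. Triplicate, averaged. Diclofenac standard.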

Bacillus subtilis [5] = assay: Antimicrobial activity against Bacillus subtilis at 100 ug/ml by agar plate diffusion technique; settings: read-out: IZ; summary of the method: as §2
Aspergillus niger [6] = assay: Antimicrobial activity against Aspergillus niger at 50 ug/ml by paper disc method; settings: read-out: IZ
Summary of the method: (§3)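 Paper disc method against A. niger and C. albicans, with compounds at 25, 50 and 100 µg/mL. Amphotericin-B as standard.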

Escherichia coli [7] = assay: Antimicrobial activity against Escherichia coli at 25 ug/ml by agar plate diffusion technique; settings: read-out: IZ; summary of the method: as §2
Aspergillus niger [8] = assay: Antimicrobial activity against Aspergillus niger at 25 ug/ml by paper disc method; settings: read-out: IZ; summary of the method: as §3
Escherichia coli [9] = assay: Antimicrobial activity against Escherichia coli at 100 ug/ml by agar plate diffusion technique; settings: read-out: IZ; summary of the method: as §2
[10] = Antioxidant activity assessed as potassium ferricyanide ion reducing power after 20 mins
Summary of the method: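 Oyaizu method. Samples or ascorbic acid in DMF (12.5–100 µg/mL) mixed with 0.2 M phosphate buffer pH 6.6 and 1% potassium ferricyanide, 20 min at 50 °C. 10% TCA added, centrifuged. Supernatant mixed with water and 0.1% FeCl3, read at 700 nm. % = [(Vt/Vc) − 1] × 100. IC50 derived.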

Staphylococcus aureus [11] = assay: Antimicrobial activity against Staphylococcus aureus at 25 ug/ml by agar plate diffusion technique; settings: read-out: IZ; summary of the method: as §2
Staphylococcus aureus [12] = assay: Antimicrobial activity against Staphylococcus aureus at 100 ug/ml by agar plate diffusion technique; settings: read-out: IZ; summary of the method: as §2
Candida albicans [13] = assay: Antimicrobial activity against Candida albicans at 50 ug/ml by paper disc method; settings: read-out: IZ; summary of the method: as §3
Metaphire posthuma [14] = assay: Anthelmintic activity against Pheretima posthuma assessed as time taken for complete parasite paralysis at 0.2% w/v; summary of the method: as §1
Staphylococcus aureus [15] = assay: Antimicrobial activity against Staphylococcus aureus at 50 ug/ml by agar plate diffusion technique; settings: read-out: IZ; summary of the method: as §2
Bacillus subtilis [16] = assay: Antimicrobial activity against Bacillus subtilis at 50 ug/ml by agar plate diffusion technique; settings: read-out: IZ; summary of the method: as §2
[17] = Antioxidant activity assessed as nitric oxide radical scavenging activity after 150 mins
Summary of the method: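 10 mM sodium nitroprusside (4 mL), PBS pH 7.4 (1 mL) and sample or ascorbic acid in DMSO (1 mL, 12.5–100 µg/mL), incubated 150 min at 25 °C. Nitrite detected with sulphanilic acid (5 min) then naphthylethylenediamine (30 min, diffused light). Read at […]. Triplicate. % inhibition = [1 − (Vt/Vc)] × 100. IC50 derived from it.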

[18] = Antioxidant activity assessed as inhibition of lipid peroxidation using egg lecithin liposomes incubated for 1 hr
Summary of the method: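 Egg lecithin (3 mg/mL, phosphate buffer pH 7.4) sonicated 10 min to form liposomes. Sample or ascorbic acid (12.5–100 µg/mL) added. Peroxidation induced with FeCl3 and L-ascorbic acid, 1 h at 37 °C. Stopped with HCl/TCA/TBA/BHA, boiled 15 min, centrifuged, supernatant read at 532 nm. Triplicate. % inhibition vs control. IC50 derived.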

[19] = Antioxidant activity assessed as hydrogen peroxide scavenging activity after 10 mins
Summary of the method: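 H2O2 (20 mM) in PBS pH 7.4. 1 mL of sample or ascorbic acid in methanol (12.5–100 µg/mL) added to 2 mL H2O2 solution. A230 read after 10 min. % inhibition = [1 − (Vt/Vc)] × 100. Triplicate, averaged. IC50 derived from % inhibition across concentrations.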

Metaphire posthuma [20] = assay: Anthelmintic activity against Pheretima posthuma assessed as time taken for parasite death at 0.5% w/v
Summary of the method: (§4)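 Earthworms (Pheretima posthuma, spelled Perituma posthuma in text) exposed to test compounds at 0.1, 0.2 and 0.5% w/v. Albendazole served as standard, with an untreated control. Paralysis was recorded as the time until worms became motionless, then time to death was recorded, in minutes. Each value is the mean of three determinations with S.D.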

Candida albicans [21] = assay: Antimicrobial activity against Candida albicans at 25 ug/ml by paper disc method; settings: read-out: IZ; summary of the method: as §3
Metaphire posthuma [22] = assay: Anthelmintic activity against Pheretima posthuma assessed as time taken for parasite death at 0.2% w/v; summary of the method: as §4
Candida albicans [23] = assay: Antimicrobial activity against Candida albicans at 100 ug/ml by paper disc method; settings: read-out: IZ; summary of the method: as §3
Bacillus subtilis [24] = assay: Antimicrobial activity against Bacillus subtilis at 25 ug/ml by agar plate diffusion technique; settings: read-out: IZ; summary of the method: as §2
Aspergillus niger [25] = assay: Antimicrobial activity against Aspergillus niger at 100 ug/ml by paper disc method; settings: read-out: IZ; summary of the method: as §3
Metaphire posthuma [26] = assay: Anthelmintic activity against Pheretima posthuma assessed as time taken for parasite death at 0.1% w/v; summary of the method: as §4
Pseudomonas aeruginosa [27] = assay: Antimicrobial activity against Pseudomonas aeruginosa at 50 ug/ml by agar plate diffusion technique; settings: read-out: IZ; summary of the method: as §2
Pseudomonas aeruginosa [28] = assay: Antimicrobial activity against Pseudomonas aeruginosa at 100 ug/ml by agar plate diffusion technique; settings: read-out: IZ; summary of the method: as §2
Pseudomonas aeruginosa [29] = assay: Antimicrobial activity against Pseudomonas aeruginosa at 25 ug/ml by agar plate diffusion technique; settings: read-out: IZ; summary of the method: as §2

SMILES	Time (Metaphire posthuma [1])	zone of inhibition at 50 µg/mL (Escherichia coli [2])	Time (Metaphire posthuma [3])	inhibition [4]	zone of inhibition at 100 µg/mL (Bacillus subtilis [5])	zone of inhibition at 50 µg/mL (Aspergillus niger [6])	zone of inhibition at 25 µg/mL (Escherichia coli [7])	zone of inhibition at 25 µg/mL (Aspergillus niger [8])	zone of inhibition at 100 µg/mL (Escherichia coli [9])	IC50 [10]	zone of inhibition at 25 µg/mL (Staphylococcus aureus [11])	zone of inhibition at 100 µg/mL (Staphylococcus aureus [12])	zone of inhibition at 50 µg/mL (Candida albicans [13])	Time (Metaphire posthuma [14])	zone of inhibition at 50 µg/mL (Staphylococcus aureus [15])	zone of inhibition at 50 µg/mL (Bacillus subtilis [16])	IC50 [17]	IC50 [18]	IC50 [19]	zone of inhibition at 25 µg/mL (Bacillus subtilis [24])	further results
CSc1nc(-c2ccco2)c(C#N)c(=O)n1C	32.55 min	6.12 mm	42.68 min	57.2%	15.6 mm	15.9 mm	5.74 mm	12.3 mm	7.82 mm	68 µg/mL (≈ 275 µM)	7.06 mm	12.6 mm	16.8 mm	36.59 min	9.12 mm	12.2 mm	108 µg/mL (≈ 437 µM)	90 µg/mL (≈ 364 µM)	79 µg/mL (≈ 319 µM)	11.1 mm	Time (Metaphire posthuma [20]): 53.98 min; zone of inhibition at 25 µg/mL (Candida albicans [21]): 13 mm; Time (Metaphire posthuma [22]): 55.49 min; zone of inhibition at 100 µg/mL (Candida albicans [23]): 18.4 mm; zone of inhibition at 100 µg/mL (Aspergillus niger [25]): 23.5 mm; Time (Metaphire posthuma [26]): 60.18 min
CCOC(=O)c1cnn(-c2nc(-c3ccccc3F)c(C#N)c(=O)n2C)c1N	48.38 min	22.3 mm	70.67 min	48.9%	28 mm	14.1 mm	15.1 mm	11.9 mm	27.5 mm	69 µg/mL (≈ 180 µM)	15.8 mm	26.7 mm	15.2 mm	68.48 min	20.8 mm	19.3 mm	87 µg/mL (≈ 228 µM)	94 µg/mL (≈ 246 µM)	86 µg/mL (≈ 225 µM)	14.8 mm	zone of inhibition at 50 µg/mL (Pseudomonas aeruginosa [27]): 16.1 mm; zone of inhibition at 100 µg/mL (Pseudomonas aeruginosa [28]): 26.2 mm; Time (Metaphire posthuma [20]): 60.77 min; zone of inhibition at 25 µg/mL (Candida albicans [21]): 12 mm; zone of inhibition at 25 µg/mL (Pseudomonas aeruginosa [29]): 12.7 mm; Time (Metaphire posthuma [22]): 80.74 min; zone of inhibition at 100 µg/mL (Candida albicans [23]): 21.2 mm; zone of inhibition at 100 µg/mL (Aspergillus niger [25]): 21.2 mm; Time (Metaphire posthuma [26]): 88.45 min
CCOC(=O)c1cnn(-c2nc(-c3cccc(O)c3O)c(C#N)c(=O)n2C)c1N	53.34 min	16 mm	60.22 min	57.6%	21.8 mm	11.7 mm	13.1 mm	9.48 mm	22.9 mm	41 µg/mL (≈ 103 µM)	12.7 mm	20.3 mm	13.3 mm	65.54 min	16.1 mm	15.1 mm	58 µg/mL (≈ 146 µM)	49 µg/mL (≈ 124 µM)	53 µg/mL (≈ 134 µM)	14.4 mm	zone of inhibition at 50 µg/mL (Pseudomonas aeruginosa [27]): 12.8 mm; zone of inhibition at 100 µg/mL (Pseudomonas aeruginosa [28]): 20.3 mm; Time (Metaphire posthuma [20]): 60.74 min; zone of inhibition at 25 µg/mL (Candida albicans [21]): 10.4 mm; zone of inhibition at 25 µg/mL (Pseudomonas aeruginosa [29]): 10.3 mm; Time (Metaphire posthuma [22]): 75.78 min; zone of inhibition at 100 µg/mL (Candida albicans [23]): 17.7 mm; zone of inhibition at 100 µg/mL (Aspergillus niger [25]): 17.2 mm; Time (Metaphire posthuma [26]): 70.56 min
CN[C@@H]1[C@H](O[C@H]2[C@H](O[C@H]3[C@H](O)[C@@H](O)[C@H](N=C(N)N)[C@@H](O)[C@@H]3N=C(N)N)O[C@@H](C)[C@]2(O)C=O)O[C@@H](CO)[C@H](O)[C@H]1O [STREPTOMYCIN]		21.1 mm			31.8 mm		15.8 mm		28.7 mm		15.4 mm	29.5 mm			22.4 mm	20.2 mm				15.1 mm	zone of inhibition at 50 µg/mL (Pseudomonas aeruginosa [27]): 18.7 mm; zone of inhibition at 100 µg/mL (Pseudomonas aeruginosa [28]): 30.3 mm; zone of inhibition at 25 µg/mL (Pseudomonas aeruginosa [29]): 13.4 mm
CSc1nc(-c2cccs2)c(C#N)c(=O)n1C	33.35 min	6.29 mm	39.78 min	62.1%	18.5 mm	15.6 mm	5.86 mm	13 mm	8.78 mm	71 µg/mL (≈ 270 µM)	6.29 mm	11.1 mm	13.8 mm	38.48 min	8.92 mm	12.9 mm	87 µg/mL (≈ 330 µM)	83 µg/mL (≈ 315 µM)	72 µg/mL (≈ 273 µM)	10.4 mm	Time (Metaphire posthuma [20]): 42.34 min; zone of inhibition at 25 µg/mL (Candida albicans [21]): 10.6 mm; Time (Metaphire posthuma [22]): 47.82 min; zone of inhibition at 100 µg/mL (Candida albicans [23]): 21.8 mm; zone of inhibition at 100 µg/mL (Aspergillus niger [25]): 22.6 mm; Time (Metaphire posthuma [26]): 45.24 min
